The text below walks through data of ChEMBL document CHEMBL1127446, “Structure-activity relationships of 1,2,4-triazolo[1,5-a] quinoxalines and their 1-deaza analogues imidazo[1,2-a]quinoxalines at the benzodiazepine receptor” (J Med Chem, 1994).

Test [1] addresses T1, GABA-A receptor; anion channel (Bos taurus) (UniProt P10063+P08220+P20237+P08219+P10064+P22300). The experiment in a line: GABA ratio is measured by IC50 (compound)/IC50 (compound at 10 uM GABA. In kind it is protein-complex assay. The procedure, abridged: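 [³H]flunitrazepam (0.2 nM) displacement in bovine brain membranes; IC50 from log-probit plots, measured without and with 10 μM GABA. Ratio = IC50 without GABA / IC50 with GABA, from five independent experiments; compounds dissolved in DMSO.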

The target in test [2] is GABA-A receptor; anion channel. The experiment in a line: Binding affinity to BZR receptor on bovine cerebral cortex by [3H]flunitrazepam displacement. In kind it is tissue-based. The procedure, abridged:
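Compounds first screened at 10 μM, then IC50 from log-probit plots and Ki derived from it. Ki given as mean ± SEM of four determinations.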

The target in test [3] is T1, GABA-A receptor; anion channel (Bos taurus). As to the kind of experiment: Binding affinity to BZR receptor of bovine cerebral cortex by [3H]flunitrazepam displacement at 10 uM. In kind it is tissue-based. The procedure, abridged: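 Percent inhibition of specific binding measured with test compound at 10 μM, dissolved in DMSO.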

pKi: −log10 of the molar value.

As to `Oc1nc2ccc(Cl)cc2n2nc(-c3ccsc3)nc12`, the Ratio in test [1] was found to be 0.8.

Consider `COc1ccc(-c2nc3c(=O)[nH]c4ccc(Cl)cc4n3n2)cc1`, for which the pKi (usually the negative decadic logarithm of the Ki, by convention in mol/L) in test [2] was 8.27. For the compound `Oc1nc2ccccc2n2nc(-c3cccs3)nc12`, the Ratio in test [1] was 0.92. In addition, the pKi in test [2] was 7.66.

Take `Oc1nc2ccc(Cl)cc2n2nc(-c3ccccc3F)nc12`: the Ratio in test [1] came out at 0.77. In test [2], this compound showed a pKi of 8.54.

Turning to `Oc1ccc(-c2nc3c(O)nc4ccc(Cl)cc4n3n2)cc1`, the Ratio in test [1] turned out to be 0.88. The same compound gave a pKi in test [2] of 7.53. For `Oc1nc2ccc(Cl)cc2n2nc(-c3cccc(F)c3)nc12`, in test [1], the Ratio amounted to 0.82. In test [2], this compound gave a pKi of 7.48. The corresponding values for `Oc1nc2ccccc2n2nc(-c3ccco3)nc12` are 1.05 and 7.15.

In the case of `O=c1[nH]c2ccc(Cl)cc2n2nc(-c3cccs3)nc12`, in test [2], the pKi was 7.76.

Consider `COc1ccc(-c2nc3c(O)nc4ccccc4n3n2)cc1`, for which the Ratio in test [1] is 1.04. The same compound showed a pKi in test [2] of 7.06. In the same order, the values of `Oc1ccc(-c2nc3c(O)nc4ccccc4n3n2)cc1` are 0.9 and 7.17.

As to `COc1ccc(-c2cn3c(n2)c(O)nc2ccccc23)cc1`, the Ratio in test [1] came to 1.21. Further, in test [2], the negative logarithm of the Ki (pKi) was 7.25.

As for `COc1ccc(-c2nc3c(O)nc4ccc(Cl)cc4n3n2)cc1`, the Ratio in test [1] stood at 1.03. In the case of `Oc1nc2ccccc2n2nc(-c3ccccc3F)nc12`, the Ratio in test [1] is 1.04. The compound also showed a negative-log Ki (pKi) in test [2] of 8.05.

In the case of `Oc1nc2ccc(Cl)cc2n2nc(-c3ccco3)nc12`, the Ratio in test [1] was 0.67. This compound also gave a pKi in test [2] of 7.84. The corresponding values for `Oc1nc2ccc(Br)cc2n2nc(-c3ccco3)nc12` are 0.77 and 7.88.

As for `Oc1nc2ccc(Cl)cc2n2nc(-c3ccoc3)nc12`, the Ratio in test [1] was 0.84. Further, the pKi in test [2] was 8.01. `O=c1[nH]c2ccc(Cl)cc2n2nc(-c3ccsc3)nc12`: in test [2], the pKi was 7.80. On to `Cn1c(=O)c2nc(-c3ccccc3)cn2c2ccccc21`, for which the inhibition (in general, the percentage by which the read-out fell short of the control) in test [3] stood at 2%.

Regarding `Oc1nc2ccc(Cl)cc2n2nc(-c3cccs3)nc12`, the Ratio in test [1] is 1.09.

Turning to `Oc1nc2ccccc2n2cc(-c3cccs3)nc12`, the Ratio in test [1] was found to be 1.13. Besides, the pKi in test [2] was 7.80. The corresponding values for `Oc1nc2ccccc2n2cc(-c3ccccc3)nc12` are 1.36 and 7.37.
